AF4-AF9 inh – MLL-AF4/AF9 protein interaction inhibition; AlphaScreen, biotin-AF4 peptide binding to FLAG-AF9; inhibition, % at 10 µM; 350,000 compounds, 0.47% hits; AID 651704;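 active = every replicate reaching a set inhibition limit, whatever the replicate mean, cut at about 25% in these data; inconclusive = mean inhibition reaches that limit but some replicates miss it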;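 also: 0% = plate neutral control median and 100% = total signal loss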
Target sequence (P42568 whole entry, looked up): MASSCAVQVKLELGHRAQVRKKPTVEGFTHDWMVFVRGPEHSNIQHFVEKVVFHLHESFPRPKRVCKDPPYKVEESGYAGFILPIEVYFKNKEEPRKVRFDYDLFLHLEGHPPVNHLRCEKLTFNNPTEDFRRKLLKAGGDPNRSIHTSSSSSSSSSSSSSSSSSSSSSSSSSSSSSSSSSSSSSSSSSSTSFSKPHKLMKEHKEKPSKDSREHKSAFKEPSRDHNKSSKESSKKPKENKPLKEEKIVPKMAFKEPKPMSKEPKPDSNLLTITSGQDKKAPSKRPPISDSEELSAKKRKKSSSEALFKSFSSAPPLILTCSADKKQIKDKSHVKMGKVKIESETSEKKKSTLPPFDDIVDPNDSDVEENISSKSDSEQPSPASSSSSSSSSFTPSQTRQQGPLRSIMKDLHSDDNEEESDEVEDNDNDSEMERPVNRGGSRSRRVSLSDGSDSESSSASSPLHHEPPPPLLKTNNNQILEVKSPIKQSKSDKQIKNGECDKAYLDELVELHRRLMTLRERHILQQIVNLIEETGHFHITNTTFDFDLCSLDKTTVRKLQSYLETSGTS
ERp5 block – blocks human ERp5 reductase activity on insulin | Q15084 | ERp5 insulin aggregation, absorbance 650 nm, 90 min | inhibition, % at 9.99 µM | 350,000 compounds, 0.05% hits | AID 651711;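 active = mean replicate inhibition above about 25%, with every replicate also reaching it, limit read from the data, passing the limit was not always enough; inconclusive = only one of those two criteria met; inactive = neither criterion met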
FGF22 binding – FGF22 (human) thermal shift binding; Q9HCT0; recombinant FGF22 thermal shift, SYPRO orange fluorescence; percent of sucrose octasulfate shift, DMSO zero; activity (Tm shift, normalised), % at 9.99 µM; 340,000 compounds, 1.5% hits; AID 651658;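 active = mean Tm shift, scaled 0 neutral to 100 positive control, at about 1.3% or above, every replicate too, limit read from the data; inconclusive = no clear call, values can overlap the other calls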
ARNT TACC3 PPI – ARNT/TACC3 interaction disruption; inhibition, % at 9.99 µM; AlphaScreen His-ARNT PAS-B/GST-TACC3 binding, luminescence; TACC3 fragment carries E629A point mutation; 390,000 compounds, 0.66% hits;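 active = mean inhibition of replicates at least 50% and at least half of replicates each reaching 50%; inconclusive = half or more replicates reach 50% but mean below 50%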;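 also: 0% = complete ARNT plus TACC3 wells and 100% = ARNT alone without TACC3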
PDI inh – blocks human protein disulfide isomerase activity; PDI insulin aggregation turbidity, A650, 90 min; inhibition, % at 10 µM; 350,000 compounds, 0.052% hits; AID 588391;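 active = mean inhibition across replicates of 30% or more, whatever share of single replicates reach that level; inconclusive = mean inhibition below 30% while every single replicate reaches 30%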
FN deposition inh – fibronectin deposition inhibition; 350,000 compounds, 0.086% hits; inhibition, % at 12.6 µM; AH1F fibroblasts, Alexa488-fibronectin deposition fluorescence, overnight;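 active = mean inhibition across replicates of 30% or more, regardless of how many single replicates reach that level; inconclusive = mean under 30% yet at least half of replicates reach 30%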;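 also: positive control wells lacked labelled fibronectin entirely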
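Material: AH1F fibroblast monolayer depositing Alexa488-labelled fibronectin into matrix / Amount: 10000 AH1F cells per well / Signal: fluorescence 485/525 nm / Medium: DMEM, 2% serum / Compound: single dose, pinned / Incubation: 1 h cell adhesion before compound, then overnight fibronectin incubation / Reagent: Alexa488-FN, 24 nM final / Read-out: inhibition of fibronectin deposition signal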
Active calls of the source: *; ? = inconclusive; · = not tested or not shown. This is a sample that favours compounds with a hit; in the whole collection about 2.1% have one here.

SMILES | AF4-AF9 inh | ERp5 block | FGF22 binding | ARNT TACC3 PPI | PDI inh | FN deposition inh
Cc1cnc(C(=O)NCCc2ccc(Cl)cc2)cn1 | 3 | 1 | 0 | 0 | -7 | ·
CCOc1cc2c(cc1OC)C(c1cccc([N+](=O)[O-])c1)NCC2 (centres undefined) | 0 | -4 | 43* | -18 | 6 | 0
COc1ccccc1S(=O)(=O)N[C@H]1C=C[C@@H](CC(=O)N2CCN(C)CC2)O[C@@H]1CO | 0 | 0 | 0 | -5 | · | ·
Nc1c(Cl)cnc(C(Cl)(Cl)Cl)c1Cl | 0 | -1 | 43* | -3 | 5 | -1
COc1ccc2c3c(n(C)c2c1)[C@@H](CO)N(Cc1ccccc1)CC31CCN(C(=O)c2ccccc2F)CC1 | 6 | 1 | 0 | · | · | ·
Cc1c(Cl)cccc1-c1ccc(CNCc2ccccn2)o1 | 11 | 2 | 0 | 64* | -1 | -11
O=C(O)CSc1cc(NS(=O)(=O)c2ccc(Br)cc2)c2ccccc2c1O | -1 | -1 | 0 | 97* | 11 | 6
O=C(C[C@@H]1CC[C@@H](NC(=O)C2CCOCC2)[C@@H](CO)O1)Nc1ccccc1 | -2 | -6 | · | · | · | ·
O=C(Cc1ccncc1)NCC[C@@H]1CC[C@H](NC(=O)C2CCCCC2)[C@@H](CO)O1 | 0 | 0 | 0 | 6 | · | ·
COC(=O)[C@]1(Cc2ccccc2)N[C@H](CN(C)C(=O)c2ccc(F)cc2)[C@@H]2C(=O)N(C)C(=O)[C@@H]21 | -3 | 2 | 43* | 3 | 6 | -3
O=C(COC(=O)c1ccccc1C(=O)c1ccc(Cl)cc1)NCCc1ccccc1 | -1 | 5 | 0 | 3 | -4 | 3
COc1ccc2c3c([nH]c2c1)[C@@H](CO)N(C(=O)CN1CCOCC1)CC31CCN(C(C)=O)CC1 | -1 | · | 0 | · | · | ·
C[C@@H]1CN([C@@H](C)CO)C(=O)c2cc(-c3ccccc3)cnc2O[C@H]1CN(C)C(=O)c1cccc(F)c1 | · | · | · | · | · | -25
Cc1ccccc1NC(=O)CSc1nn2c(=O)c(C)nnc2s1 | -3 | -12 | 0 | 51* | 1 | 4
COc1ccc2c3c([nH]c2c1)[C@@H](CO)N(C(=O)CN(C)C)CC31CN(CC2CCCC2)C1 | 19 | 0 | 0 | · | · | ·
Cc1ccc2nc(CSc3nnc(-c4ccco4)n3-c3ccccc3)cc(=O)n2c1 | · | · | · | -6 | 1 | -3
CC(C(=O)Nc1ccccc1-c1ccccc1)N1CCN(Cc2ccccc2)CC1 (centres undefined) | -9 | -1 | 43* | 2 | -3 | -4
COc1cccc(/C=N/NC(=O)CCn2nnc3ccccc32)c1 | -1 | 1 | 44* | 9 | 3 | -7
CCN1C(=O)/C(=C2\SC(=S)N(NC(=O)c3ccccc3O)C2=O)c2ccccc21 | 1 | 7 | 0 | 65* | -4 | -10
COc1ccc(OC)c(NC(=O)Nc2nc(C(N)CCc3ccccc3)cs2)c1 (centres undefined) | 28* | 2 | 0 | · | 20 | ·
O=C1NC(=S)S/C1=C\c1cc(Cl)ccc1Cl | -2 | -7 | 0 | -9 | -7 | -9
O=C(NCCCN1CCOCC1)C(=O)N/N=C/c1ccccc1O | -4 | 1 | 0 | 69* | 13 | 7
C[C@H]1CC=CC[C@@H](c2cccc(Cl)c2)NC(=O)[C@H](C)N(C)C(=O)c2ccccc2O1 (mixture of isomers) | · | · | · | · | · | 5
COc1cccc(S(=O)(=O)N[C@H]2C=C[C@H](CC(=O)NCc3ccc(F)cc3)O[C@@H]2CO)c1 | -2 | 19 | 0 | 8 | · | 11
Cn1c(N)c(C(=O)COC(=O)C2CCC(C(C)(C)C)CC2)c(=O)n(C)c1=O (centres undefined) | · | · | · | -7 | -5 | ·
SMILES | AF4-AF9 inh | ERp5 block | FGF22 binding | ARNT TACC3 PPI | PDI inh | FN deposition inh
CC[C@H](C)[C@H](NC(N)=O)C(=O)Nc1ccc(C)cc1 | 4 | 6 | 0 | 0 | -3 | -3
C#CCOCCOCCOCCNc1nc(N2CCN(C(=O)Cn3cc(CC(C)O)nn3)CC2)nc(N2CCN(C(=O)[C@H](CCCCN)n3cc(CCC(=O)O)nn3)CC2)n1 (some centres undefined) | 1 | -2 | 0 | -2 | -1 | 3
O=C(NCCCn1ccnc1)/C(=C\c1ccco1)NC(=O)c1ccco1 | -2 | 1 | 0 | 57* | -12 | 7
Cc1c(CN2CCCC(CO)(Cc3cccc(Cl)c3)C2)cnn1C (centres undefined) | 0 | 4 | 43* | 1 | 0 | -4
CC1C=NC(S(=O)(=O)N2CC[C@@H]3[C@H](CO)N(C)c4ccc(C#Cc5cccnc5)cc4[C@@H]32)=N1 (some centres undefined) | · | · | 0 | 9 | · | -1
CN[C@H]1C[C@H]2c3[nH]c4ccc(-c5cccc(C)c5)cc4c3CCN2C[C@H]1[C@H](C)O | 40* | 8 | 0 | · | 7 | -4
O=C(C[C@@H]1C=C[C@H](NC(=O)CC2CC2)[C@@H](CO)O1)NCc1ccccc1 | 0 | 0 | · | · | · | ·
Cc1nn(-c2ccccc2)c(Cl)c1/C=N/NC(=O)CNC(=O)c1ccccc1Cl | -2 | 1 | 44* | -6 | 0 | 13
COCCCNC(=S)N/N=C/c1ccccc1O | 1 | 1 | 0 | 64* | 8 | 6
COc1ccc(C2=Nn3c(nnc3-c3ccco3)SC2)cc1 | · | · | · | 35 | -3 | 4
COc1ccc(/C=C/C(=O)OCC(=O)NCC2CCCO2)cc1 (centres undefined) | -1 | 3 | 44* | · | -96 | 3
CN(C)c1ccc(NC(=O)Cn2cc3c(n2)CCCC3)cc1 | 31* | 3 | 0 | 20 | · | 4
O=C(Cc1ccc(F)cc1)NCC1CCCO1 (centres undefined) | 1 | 4 | 43* | -4 | 3 | -13
CC1=CC(=O)C(C(C)C)=C/C1=N/OS(=O)(=O)c1ccccc1 | 17 | · | -1 | 19 | -6 | 33*
OCC1CCCN(C2CCN(Cc3nc(Cc4cccc(C(F)(F)F)c4)no3)CC2)C1 (centres undefined) | 1 | 0 | 43* | -1 | 5 | -6
OC[C@H]1Nc2ccc(-c3cccc(F)c3)cc2[C@@H]2[C@H]1CCN2Cc1ccc(F)cc1 | -3 | -1 | -1 | -1 | · | -11
CC1CC(C)CN(C(=O)COC(=O)c2ccc([N+](=O)[O-])o2)C1 (centres undefined) | -20 | -3 | 0 | -1 | -3 | -2
Cc1c(C(=O)N2CCCCC2)oc2ccccc12 | -5 | -1 | 43* | -4 | -2 | -9
Cc1ncc(CN2CCCC(C(=O)Nc3ccc(-c4ccco4)cc3)C2)cn1 (centres undefined) | 40* | 4 | 0 | -4 | -2 | -9
COc1ccc(-c2csc(NC(=O)C3CC(=O)N(Cc4ccco4)C3)n2)cc1 (centres undefined) | -1 | -20 | 42 | 3 | 5 | 8
Oc1c(CN2CCN(c3ccccn3)CC2)cc(Cl)c2cccnc12 | · | · | · | 60* | 1 | ·
CO[C@@H]1CN(C)C(=O)c2cc(NC(=O)c3ccccc3F)ccc2OC[C@@H](C)N(CC2CC2)C[C@@H]1C | -2 | -9 | 0 | -1 | · | 3
